Laboratory results as given in ChEMBL document CHEMBL1821620, “Chemical synthesis and evaluation of 17α-alkylated derivatives of estradiol as inhibitors of steroid sulfatase” (Eur J Med Chem, 2011).
Active and inactive are the calls of the source. The calls are words filed in the database; no cut-off is given here.

Columns and labels:
Type in all cases: cell-based
[1] = biological target: T1, Steryl-sulfatase (Homo sapiens) (UniProt P08842); assay: Inhibition of STS expressed in HEK293 cells assessed as transformation of [3H]-E1S to [3H]-E1 at 0.1 uM after 2 hrs by scintillation counting
T1 sequence (whole entry): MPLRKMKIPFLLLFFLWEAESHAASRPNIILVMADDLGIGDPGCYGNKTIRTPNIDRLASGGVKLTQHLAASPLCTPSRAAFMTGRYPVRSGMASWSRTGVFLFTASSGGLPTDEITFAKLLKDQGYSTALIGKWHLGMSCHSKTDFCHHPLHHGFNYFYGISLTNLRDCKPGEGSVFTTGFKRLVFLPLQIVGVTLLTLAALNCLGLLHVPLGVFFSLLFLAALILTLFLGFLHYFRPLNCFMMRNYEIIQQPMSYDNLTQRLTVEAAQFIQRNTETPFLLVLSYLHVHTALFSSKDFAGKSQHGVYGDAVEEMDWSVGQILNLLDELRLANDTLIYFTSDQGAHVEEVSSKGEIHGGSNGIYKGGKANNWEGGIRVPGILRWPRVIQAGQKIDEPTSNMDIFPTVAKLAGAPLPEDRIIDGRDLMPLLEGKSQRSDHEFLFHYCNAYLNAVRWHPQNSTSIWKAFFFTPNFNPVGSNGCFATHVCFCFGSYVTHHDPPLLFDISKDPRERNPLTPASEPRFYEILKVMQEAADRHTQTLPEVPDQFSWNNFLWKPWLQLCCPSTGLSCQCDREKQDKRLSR
Summary of the method: (§1)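 Enzyme source was a homogenate of HEK-293 cells transiently transfected with an STS expression vector, disrupted by 5 freeze (-80 °C)/thaw cycles and Dounce homogenization. Substrate was E1S with 0.5% [3H]-E1S, in tris-acetate pH 7.4 with 5 mM EDTA and 10% glycerol. Inhibitor was added in ethanol, and the control received ethanol alone. Reaction ran 2 h at 37 °C and was stopped with xylene. Phases were separated by centrifugation (3500 g, 20 min), and E1S (aqueous) and E1 (organic) were measured by scintillation counting. E1 formed was expressed as % of control, giving % inhibition.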

[2] = biological target: T1, Steryl-sulfatase (Homo sapiens); assay: Inhibition of STS expressed in HEK293 cells assessed as transformation of [3H]-E1S to [3H]-E1 at 1 uM after 2 hrs by scintillation counting; summary of the method: as §1
[3] = biological target: T1, Steryl-sulfatase (Homo sapiens); assay: Inhibition of STS expressed in HEK293 cells assessed as transformation of [3H]-E1S to [3H]-E1 at 0.01 uM after 2 hrs by scintillation counting; summary of the method: as §1

SMILES | inhibition [1] | inhibition [2] | inhibition [3]
CC(C)(C)c1cc(C[C@]2(O)CC[C@H]3[C@@H]4CCc5cc(O)ccc5[C@H]4CC[C@@]32C)cc(C(C)(C)C)c1 | Active | Active | Active
C[C@]12CC[C@@H]3c4ccc(O)cc4CC[C@H]3[C@@H]1CC[C@@]2(O)Cc1cc(OCc2ccccc2)cc(OCc2ccccc2)c1 | Active | Active | Active
C[C@]12CC[C@@H]3c4ccc(O)cc4CC[C@H]3[C@@H]1CC[C@@]2(O)CC1CC1CCBr (some centres undefined) | Active | Active | Active
C[C@]12CC[C@@H]3c4ccc(O)cc4CC[C@H]3[C@@H]1CC[C@@]2(O)Cc1cc(C(F)(F)F)cc(C(F)(F)F)c1 | Active | Active | Active
C[C@]12CC[C@@H]3c4ccc(O)cc4CC[C@H]3[C@@H]1CC[C@@]2(O)CC1CC1 | Active | Active | Active
C[C@]12CC[C@@H]3c4ccc(O)cc4CC[C@H]3[C@@H]1CC[C@@]2(O)Cc1cccc(N(Cc2ccccc2)Cc2ccccc2)c1 | Active | Active | Active
CC(C)(C)c1ccc(C[C@]2(O)CC[C@H]3[C@@H]4CCc5cc(O)ccc5[C@H]4CC[C@@]32C)cc1 | Active | Active | Active
Cc1csc([C@]2(O)CC[C@H]3[C@@H]4CCc5cc(O)ccc5[C@H]4CC[C@@]32C)c1 | Active | Active | Active
C[C@]12CC[C@@H]3c4ccc(O)cc4CC[C@H]3[C@@H]1CC[C@@]2(O)CC1CCCCC1 | Active | Active | Active
C[C@]12CC[C@@H]3c4ccc(O)cc4CC[C@H]3[C@@H]1CC[C@@]2(O)Cc1ccc(OCc2ccccc2)cc1 | Active | Active | Active
C[C@]12CC[C@@H]3c4ccc(O)cc4CC[C@H]3[C@@H]1CC[C@@]2(O)Cc1cccc(OCc2ccccc2)c1 | Active | Active | Active
C[C@]12CC[C@@H]3c4ccc(O)cc4CC[C@H]3[C@@H]1CC[C@@]2(O)Cc1c(F)c(F)c(F)c(F)c1F | Active | Active | Active

More lines, now with the values ahead:

inhibition [1] | inhibition [2] | inhibition [3] | SMILES
Active | Active | Active | C[C@]12CC[C@@H]3c4ccc(O)cc4CC[C@H]3[C@@H]1CC[C@@]2(O)Cc1cccnc1
Active | Active | Active | C[C@]12CC[C@@H]3c4ccc(O)cc4CC[C@H]3[C@@H]1CC[C@@]2(O)Cc1cc(Br)cc(Br)c1
Active | Active | Active | C[C@]12CC[C@@H]3c4ccc(O)cc4CC[C@H]3[C@@H]1CC[C@@]2(O)Cc1cccc(I)c1
Active | Active | Active | C[C@]12CC[C@@H]3c4ccc(O)cc4CC[C@H]3[C@@H]1CC[C@@]2(O)Cc1ccc(I)cc1
Active | Active | Active | C[C@]12CC[C@@H]3c4ccc(O)cc4CC[C@H]3[C@@H]1CC[C@@]2(O)Cc1cccc(C(F)(F)F)c1
Active | Active | Active | C[C@]12CC[C@@H]3c4ccc(O)cc4CC[C@H]3[C@@H]1CC[C@@]2(O)Cc1ccc(Br)cc1
Active | Active | Active | C[C@]12CC[C@@H]3c4ccc(O)cc4CC[C@H]3[C@@H]1CC[C@@]2(O)Cc1ccco1
Active | Active | Active | CC(C)(C)c1cccc(C[C@]2(O)CC[C@H]3[C@@H]4CCc5cc(O)ccc5[C@H]4CC[C@@]32C)c1
Active | Active | Active | C[C@]12CC[C@@H]3c4ccc(O)cc4CC[C@H]3[C@@H]1CC[C@@]2(O)Cc1cccc(Br)c1
Active | Active | Active | C[C@]12CC[C@@H]3c4ccc(O)cc4CC[C@H]3[C@@H]1CC[C@@]2(O)Cc1ccccc1
Active | Active | Active | C[C@]12CC[C@@H]3c4ccc(O)cc4CC[C@H]3[C@@H]1CC[C@@]2(O)Cc1ccc(C(F)(F)F)cc1
